A value given as a limit tells only on which side of the number the result lay.

This passage reports inhibition results from ChEMBL document CHEMBL2424622, “Development of amino-pyrimidine inhibitors of c-Jun N-terminal kinase (JNK): kinase profiling guided optimization of a 1,2,3-benzotriazole lead” (Bioorg Med Chem Lett, 2013).

The target of assay [1] is Ephrin type-A receptor 7 (Homo sapiens) (UniProt Q15375). Briefly: Competitive binding affinity to EPHA7 (unknown origin) at 10 uM in presence of ATP relative to control. The method, boiled down:
(§1)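 In vitro ATP-site competition binding assay, part of profiling against a diverse panel of 128 kinases. Each compound was tested at a single concentration of 10 µM. Kinome selectivity was summarized as S15 selectivity scores.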

In assay [2] the target is Death-associated protein kinase 3 (Homo sapiens, UniProt O43293). Briefly: Competitive binding affinity to DAPK3 (unknown origin) at 10 uM in presence of ATP relative to control. The method, boiled down: (§2)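 In vitro ATP-site competition binding assay across a diverse panel of 128 kinases, with each compound tested at a single concentration. Kinase binding is expressed relative to control.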

Assay [3] has as its target Casein kinase I isoform epsilon (Homo sapiens) (UniProt P49674). Briefly: Competitive binding affinity to CSNK1E (unknown origin) at 10 uM in presence of ATP relative to control.
Assay [4] addresses Dual specificity protein kinase CLK2 (Homo sapiens) (UniProt P49760). Briefly: Competitive binding affinity to CLK2 (unknown origin) at 10 uM in presence of ATP relative to control. The method in brief:
as §2

Assay [5] concerns the target Dual specificity protein kinase CLK1 (Homo sapiens) (UniProt P49759). Briefly: Competitive binding affinity to CLK1 (unknown origin) at 10 uM in presence of ATP relative to control.
For assay [6], the target named is Cyclin-dependent kinase 5 (Homo sapiens) (UniProt Q00535). Briefly: Competitive binding affinity to CDK5 (unknown origin) at 10 uM in presence of ATP relative to control.
Assay [7] concerns the target 5'-AMP-activated protein kinase catalytic subunit alpha-1 (Homo sapiens) (UniProt Q13131). Briefly: Competitive binding affinity to AMPKalpha1 (unknown origin) at 10 uM in presence of ATP relative to control.
The target in assay [8] is RAC-alpha serine/threonine-protein kinase (Homo sapiens) (UniProt P31749). Briefly: Competitive binding affinity to AKT1 (unknown origin) at 10 uM in presence of ATP relative to control.
For assay [9], the target named is T1, Non-receptor tyrosine-protein kinase TNK1 (Homo sapiens) (UniProt Q13470).
T1 sequence (whole entry): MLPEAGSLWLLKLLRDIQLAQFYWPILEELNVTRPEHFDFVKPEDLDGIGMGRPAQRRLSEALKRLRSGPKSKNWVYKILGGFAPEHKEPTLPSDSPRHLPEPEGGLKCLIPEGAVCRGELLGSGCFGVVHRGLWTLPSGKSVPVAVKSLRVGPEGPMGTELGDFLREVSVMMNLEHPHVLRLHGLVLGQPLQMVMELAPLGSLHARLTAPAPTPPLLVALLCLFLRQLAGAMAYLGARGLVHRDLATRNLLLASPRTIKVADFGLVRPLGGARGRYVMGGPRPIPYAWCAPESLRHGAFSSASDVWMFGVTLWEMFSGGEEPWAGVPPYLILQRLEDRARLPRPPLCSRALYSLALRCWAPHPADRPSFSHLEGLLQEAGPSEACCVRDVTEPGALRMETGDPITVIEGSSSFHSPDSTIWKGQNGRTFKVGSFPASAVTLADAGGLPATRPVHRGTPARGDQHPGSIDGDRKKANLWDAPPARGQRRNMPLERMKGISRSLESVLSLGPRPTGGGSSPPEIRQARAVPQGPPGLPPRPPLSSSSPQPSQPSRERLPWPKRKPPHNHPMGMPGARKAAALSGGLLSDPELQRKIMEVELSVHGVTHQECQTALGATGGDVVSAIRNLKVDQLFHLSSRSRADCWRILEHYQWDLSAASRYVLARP
Briefly: Competitive binding affinity to TNK1 (unknown origin) at 10 uM in presence of ATP relative to control.

Assay [10] addresses Dual specificity testis-specific protein kinase 1 (Homo sapiens) (UniProt Q15569). Briefly: Competitive binding affinity to TESK1 (unknown origin) at 10 uM in presence of ATP relative to control.
In assay [11] the target is Focal adhesion kinase 1 (Homo sapiens) (UniProt Q05397). Briefly: Competitive binding affinity to PTK2 (unknown origin) at 10 uM in presence of ATP relative to control. The method in brief: (§3)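 In vitro ATP-site competition binding assay across a diverse panel of 128 kinases, with compound tested at a single concentration. Kinase selectivity scores (S15) were calculated from the panel profiles.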

For assay [12], the target named is T2, Serine/threonine-protein kinase PLK4 (Homo sapiens) (UniProt O00444).
T2 sequence (whole entry): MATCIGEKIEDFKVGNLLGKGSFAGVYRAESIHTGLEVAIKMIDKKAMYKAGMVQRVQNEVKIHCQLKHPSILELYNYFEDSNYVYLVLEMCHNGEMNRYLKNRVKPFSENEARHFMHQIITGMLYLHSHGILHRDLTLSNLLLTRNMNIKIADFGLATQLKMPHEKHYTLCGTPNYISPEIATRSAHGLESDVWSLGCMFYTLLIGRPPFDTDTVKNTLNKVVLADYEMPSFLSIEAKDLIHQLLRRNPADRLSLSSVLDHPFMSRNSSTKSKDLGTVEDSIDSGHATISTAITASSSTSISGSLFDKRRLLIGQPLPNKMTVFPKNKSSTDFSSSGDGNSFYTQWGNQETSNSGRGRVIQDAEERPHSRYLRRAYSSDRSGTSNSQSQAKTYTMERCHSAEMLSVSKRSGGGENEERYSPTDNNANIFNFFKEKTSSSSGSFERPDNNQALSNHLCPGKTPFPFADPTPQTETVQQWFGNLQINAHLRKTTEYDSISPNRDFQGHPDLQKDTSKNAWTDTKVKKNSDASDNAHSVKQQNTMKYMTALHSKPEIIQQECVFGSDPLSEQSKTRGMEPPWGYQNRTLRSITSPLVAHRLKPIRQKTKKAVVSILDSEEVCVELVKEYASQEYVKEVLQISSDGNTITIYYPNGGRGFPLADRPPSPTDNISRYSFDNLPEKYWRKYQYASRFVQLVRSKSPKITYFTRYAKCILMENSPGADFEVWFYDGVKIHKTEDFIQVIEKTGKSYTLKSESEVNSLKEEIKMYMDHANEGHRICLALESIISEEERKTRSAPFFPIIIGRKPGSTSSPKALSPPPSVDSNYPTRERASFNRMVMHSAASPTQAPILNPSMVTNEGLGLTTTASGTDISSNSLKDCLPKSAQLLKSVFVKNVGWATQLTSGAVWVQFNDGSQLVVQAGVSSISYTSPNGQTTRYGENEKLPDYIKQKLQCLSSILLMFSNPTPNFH
Briefly: Competitive binding affinity to PLK4 (unknown origin) at 10 uM in presence of ATP relative to control. The method, boiled down: as §3

For assay [13], the target named is Serine/threonine-protein kinase PAK 3 (Homo sapiens) (UniProt O75914). Briefly: Competitive binding affinity to PAK3 (unknown origin) at 10 uM in presence of ATP relative to control. The method, boiled down:
as §3

The target in assay [14] is Myosin light chain kinase 2, skeletal/cardiac muscle (Homo sapiens) (UniProt Q9H1R3). Briefly: Competitive binding affinity to MYLK2 (unknown origin) at 10 uM in presence of ATP relative to control. The method in brief: as §3
For another assay, the target named is LIM domain kinase 1 (Homo sapiens, UniProt P53667). Briefly: Competitive binding affinity to LIMK1 (unknown origin) at 10 uM in presence of ATP relative to control. The method, boiled down: as §1

Chain of Focal adhesion kinase 1 (Homo sapiens) (Q05397 2-1052 limits assumed): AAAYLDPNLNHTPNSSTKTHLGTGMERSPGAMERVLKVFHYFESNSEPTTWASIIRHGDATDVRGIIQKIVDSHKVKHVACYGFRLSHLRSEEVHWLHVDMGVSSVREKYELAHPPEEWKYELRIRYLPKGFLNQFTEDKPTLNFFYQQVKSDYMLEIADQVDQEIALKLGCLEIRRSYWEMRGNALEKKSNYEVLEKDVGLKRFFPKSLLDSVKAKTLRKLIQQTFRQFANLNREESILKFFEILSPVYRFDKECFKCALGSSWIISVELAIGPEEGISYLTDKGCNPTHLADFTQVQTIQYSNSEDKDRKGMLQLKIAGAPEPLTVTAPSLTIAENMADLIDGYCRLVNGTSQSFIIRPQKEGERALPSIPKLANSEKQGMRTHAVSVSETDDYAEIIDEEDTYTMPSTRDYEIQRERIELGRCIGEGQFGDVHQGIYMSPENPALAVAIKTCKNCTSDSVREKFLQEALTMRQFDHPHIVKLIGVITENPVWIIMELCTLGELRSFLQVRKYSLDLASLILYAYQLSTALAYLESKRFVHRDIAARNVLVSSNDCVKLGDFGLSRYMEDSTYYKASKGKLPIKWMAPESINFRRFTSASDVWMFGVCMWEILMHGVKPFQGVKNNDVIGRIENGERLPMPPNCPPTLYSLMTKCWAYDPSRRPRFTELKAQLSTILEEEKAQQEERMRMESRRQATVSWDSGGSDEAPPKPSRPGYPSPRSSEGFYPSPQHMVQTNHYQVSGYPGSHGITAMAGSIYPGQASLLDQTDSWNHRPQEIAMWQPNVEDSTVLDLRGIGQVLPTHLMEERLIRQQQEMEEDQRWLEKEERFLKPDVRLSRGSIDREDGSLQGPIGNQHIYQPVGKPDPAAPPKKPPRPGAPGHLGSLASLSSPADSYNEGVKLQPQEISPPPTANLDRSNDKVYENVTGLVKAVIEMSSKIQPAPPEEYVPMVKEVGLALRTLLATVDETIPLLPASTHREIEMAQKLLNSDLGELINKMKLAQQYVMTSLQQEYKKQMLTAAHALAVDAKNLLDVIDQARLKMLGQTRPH
Chain of Dual specificity protein kinase CLK1 (Homo sapiens) (P49759 whole entry, looked up): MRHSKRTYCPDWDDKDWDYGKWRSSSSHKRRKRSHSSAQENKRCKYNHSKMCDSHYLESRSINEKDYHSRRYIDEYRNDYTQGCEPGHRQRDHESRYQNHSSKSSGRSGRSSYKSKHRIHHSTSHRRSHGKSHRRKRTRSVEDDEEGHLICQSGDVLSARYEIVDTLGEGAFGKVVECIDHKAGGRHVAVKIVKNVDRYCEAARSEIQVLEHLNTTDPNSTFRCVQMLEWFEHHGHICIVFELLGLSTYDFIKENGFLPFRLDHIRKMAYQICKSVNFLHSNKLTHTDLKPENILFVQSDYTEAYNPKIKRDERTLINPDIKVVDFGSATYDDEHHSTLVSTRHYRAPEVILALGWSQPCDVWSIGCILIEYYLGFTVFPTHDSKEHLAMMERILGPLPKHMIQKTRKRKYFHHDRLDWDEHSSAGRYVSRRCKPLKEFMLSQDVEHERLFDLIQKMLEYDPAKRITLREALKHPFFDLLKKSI
Chain of Death-associated protein kinase 3 (O43293 whole entry, looked up): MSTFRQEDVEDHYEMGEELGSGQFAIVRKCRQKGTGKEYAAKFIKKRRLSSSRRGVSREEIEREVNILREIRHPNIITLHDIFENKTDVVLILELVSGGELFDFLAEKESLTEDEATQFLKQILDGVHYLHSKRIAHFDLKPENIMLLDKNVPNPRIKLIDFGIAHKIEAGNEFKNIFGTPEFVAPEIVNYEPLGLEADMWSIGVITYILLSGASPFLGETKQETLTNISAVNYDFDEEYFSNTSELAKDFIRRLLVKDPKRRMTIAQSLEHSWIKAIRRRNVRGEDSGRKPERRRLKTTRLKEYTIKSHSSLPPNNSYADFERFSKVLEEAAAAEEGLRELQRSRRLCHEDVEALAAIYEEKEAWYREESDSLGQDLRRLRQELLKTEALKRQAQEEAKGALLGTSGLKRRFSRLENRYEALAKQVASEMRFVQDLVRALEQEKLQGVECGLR
Chain of 5'-AMP-activated protein kinase catalytic subunit alpha-1 (Homo sapiens) (Q13131 whole entry, looked up): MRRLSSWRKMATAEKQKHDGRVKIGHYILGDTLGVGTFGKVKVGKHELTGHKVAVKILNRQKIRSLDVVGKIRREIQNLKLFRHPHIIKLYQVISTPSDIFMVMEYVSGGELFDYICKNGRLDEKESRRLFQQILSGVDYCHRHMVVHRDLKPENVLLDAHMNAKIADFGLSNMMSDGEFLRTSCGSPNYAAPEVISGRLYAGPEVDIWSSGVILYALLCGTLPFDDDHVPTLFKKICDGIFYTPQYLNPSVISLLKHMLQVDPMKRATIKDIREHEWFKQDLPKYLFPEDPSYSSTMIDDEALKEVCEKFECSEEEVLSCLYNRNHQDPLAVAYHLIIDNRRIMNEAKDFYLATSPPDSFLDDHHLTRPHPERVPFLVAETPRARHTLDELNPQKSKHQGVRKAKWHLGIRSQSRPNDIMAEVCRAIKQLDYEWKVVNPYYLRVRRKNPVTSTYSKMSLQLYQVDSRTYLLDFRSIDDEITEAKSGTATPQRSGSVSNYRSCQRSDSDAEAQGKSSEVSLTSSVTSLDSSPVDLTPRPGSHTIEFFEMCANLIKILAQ
Chain of Serine/threonine-protein kinase PAK 3 (Homo sapiens) (O75914 whole entry, looked up): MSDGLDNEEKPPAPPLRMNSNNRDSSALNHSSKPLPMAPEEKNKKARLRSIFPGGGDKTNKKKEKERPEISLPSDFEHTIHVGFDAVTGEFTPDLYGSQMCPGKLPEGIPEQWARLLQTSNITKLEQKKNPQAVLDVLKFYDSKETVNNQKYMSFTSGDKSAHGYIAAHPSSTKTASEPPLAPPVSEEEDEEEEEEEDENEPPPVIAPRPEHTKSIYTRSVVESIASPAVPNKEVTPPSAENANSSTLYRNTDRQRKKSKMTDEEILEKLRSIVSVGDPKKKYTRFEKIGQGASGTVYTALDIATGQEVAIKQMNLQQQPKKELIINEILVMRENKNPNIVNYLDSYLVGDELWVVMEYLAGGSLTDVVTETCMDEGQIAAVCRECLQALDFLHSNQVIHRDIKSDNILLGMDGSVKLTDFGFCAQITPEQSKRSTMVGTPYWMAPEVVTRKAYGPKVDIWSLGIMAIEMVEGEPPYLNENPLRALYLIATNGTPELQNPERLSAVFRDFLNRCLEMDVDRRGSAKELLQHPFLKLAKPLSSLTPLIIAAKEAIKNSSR
Chain of Dual specificity testis-specific protein kinase 1 (Homo sapiens) (Q15569 whole entry, looked up): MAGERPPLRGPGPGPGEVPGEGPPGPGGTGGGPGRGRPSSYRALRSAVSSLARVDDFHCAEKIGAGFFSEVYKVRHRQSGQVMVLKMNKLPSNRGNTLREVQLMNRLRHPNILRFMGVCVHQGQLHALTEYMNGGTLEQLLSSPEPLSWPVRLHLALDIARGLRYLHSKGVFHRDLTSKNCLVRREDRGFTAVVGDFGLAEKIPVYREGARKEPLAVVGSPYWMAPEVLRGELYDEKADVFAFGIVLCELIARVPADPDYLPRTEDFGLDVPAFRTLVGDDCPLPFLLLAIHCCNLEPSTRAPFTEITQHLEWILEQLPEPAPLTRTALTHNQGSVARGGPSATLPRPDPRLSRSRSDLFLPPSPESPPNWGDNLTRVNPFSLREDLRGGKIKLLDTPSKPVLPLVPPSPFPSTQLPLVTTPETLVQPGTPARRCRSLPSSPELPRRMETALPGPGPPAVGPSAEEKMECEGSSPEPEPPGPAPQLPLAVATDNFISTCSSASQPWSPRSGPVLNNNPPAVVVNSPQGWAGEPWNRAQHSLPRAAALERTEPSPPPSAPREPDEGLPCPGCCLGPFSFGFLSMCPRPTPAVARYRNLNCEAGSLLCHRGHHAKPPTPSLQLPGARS
Chain of Casein kinase I isoform epsilon (Homo sapiens) (P49674 whole entry, looked up, canonical isoform): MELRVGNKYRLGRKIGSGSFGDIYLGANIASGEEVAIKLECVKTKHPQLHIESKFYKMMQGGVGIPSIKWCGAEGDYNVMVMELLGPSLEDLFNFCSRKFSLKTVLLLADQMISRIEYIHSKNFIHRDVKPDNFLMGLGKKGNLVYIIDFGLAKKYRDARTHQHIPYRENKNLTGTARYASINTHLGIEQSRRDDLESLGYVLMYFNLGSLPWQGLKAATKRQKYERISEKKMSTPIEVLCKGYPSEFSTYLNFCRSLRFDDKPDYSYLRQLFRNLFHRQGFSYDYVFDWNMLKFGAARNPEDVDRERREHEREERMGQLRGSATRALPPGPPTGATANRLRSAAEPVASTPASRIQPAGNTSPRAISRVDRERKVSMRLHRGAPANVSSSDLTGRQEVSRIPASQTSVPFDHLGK
Chain of Cyclin-dependent kinase 5 (Homo sapiens) (Q00535 whole entry, looked up): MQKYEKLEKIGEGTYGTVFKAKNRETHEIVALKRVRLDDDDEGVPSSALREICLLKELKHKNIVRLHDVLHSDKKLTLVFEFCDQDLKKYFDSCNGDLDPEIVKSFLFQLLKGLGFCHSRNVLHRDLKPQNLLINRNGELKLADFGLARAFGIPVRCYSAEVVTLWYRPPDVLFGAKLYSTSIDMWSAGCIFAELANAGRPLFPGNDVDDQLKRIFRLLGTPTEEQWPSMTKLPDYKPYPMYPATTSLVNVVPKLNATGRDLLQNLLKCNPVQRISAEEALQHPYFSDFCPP
Chain of RAC-alpha serine/threonine-protein kinase (Homo sapiens) (P31749 whole entry): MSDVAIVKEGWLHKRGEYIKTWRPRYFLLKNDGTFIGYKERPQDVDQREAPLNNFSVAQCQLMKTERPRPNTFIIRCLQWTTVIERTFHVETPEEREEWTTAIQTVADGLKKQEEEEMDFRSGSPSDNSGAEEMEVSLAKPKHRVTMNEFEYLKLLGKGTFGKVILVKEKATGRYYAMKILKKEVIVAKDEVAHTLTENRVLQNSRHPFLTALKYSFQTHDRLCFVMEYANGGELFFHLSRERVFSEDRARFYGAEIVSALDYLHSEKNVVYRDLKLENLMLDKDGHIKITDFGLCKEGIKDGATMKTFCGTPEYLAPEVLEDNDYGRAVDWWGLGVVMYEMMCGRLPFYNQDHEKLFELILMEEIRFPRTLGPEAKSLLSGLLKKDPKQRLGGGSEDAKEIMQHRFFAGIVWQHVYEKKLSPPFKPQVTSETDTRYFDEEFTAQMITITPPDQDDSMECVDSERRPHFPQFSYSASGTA

For `O[C@H]1CC[C@H](Nc2nccc(-c3n[nH]c4ccccc34)n2)CC1`, the inhibition – broadly, the drop in the measured response relative to a control, in per cent – in assay [1] was 95%; in [2], 96%; in assay [3], 100%; in assay [4], 95%; in assay [5] it was 100%; in assay [6], 95%. For the same compound, the inhibition in [7] is 92%; in [8] it was less than 50%; in assay [9], 81%; in assay [10] it was 98%; in assay [11] it was 85%; in assay [12], 100%. Besides, the inhibition in [13] was 99%; in assay [14], 84%; on LIM domain kinase 1 it was 96%.

On to `O[C@H]1CC[C@H](Nc2nccc(-n3ccc4ccccc43)n2)CC1`, for which the inhibition in assay [1] was less than 50%; in assay [2] it was less than 50%; in [3], 85%; in assay [4], 97%; in assay [5], 91%; in assay [6] it was less than 50%. Moreover, the inhibition in assay [7] is less than 50%; in assay [8], less than 50%; in [9], less than 50%; in [10], 82%; in assay [11] it was less than 50%; in assay [12], less than 50%. Further, the inhibition in assay [13] was less than 50%; in assay [14], less than 50%; on LIM domain kinase 1, 77%.

As for `O[C@H]1CC[C@H](Nc2nccc(-n3ncc4ccccc43)n2)CC1`, the inhibition was less than 50% in assay [1]; less than 50% in assay [2]; 94% in [3]; 99% in assay [4]; 93% in assay [5]; less than 50% in assay [6]. Besides, the inhibition in assay [7] is less than 50%; in assay [8], less than 50%; in assay [9] it was less than 50%; in assay [10], 82%; in [11], less than 50%; in [12] it was 63%. Further, the results for the inhibition (in assay [13]; in [14]; at LIM domain kinase 1) were 75%, less than 50% and 88%, respectively.

As for `O[C@H]1CC[C@H](Nc2nccc(-n3nnc4ccccc43)n2)CC1`, the inhibition in [1] is less than 50%; in [2], 93%; in assay [3] it was 100%; in [4], 99%; in [5], 95%; in assay [6], 74%. In addition, the inhibition in [7], in [8], in assay [9], in assay [10], in assay [11] and in [12] was less than 50% each time. Further, the figures for the inhibition (in [13]; in assay [14]; at LIM domain kinase 1) were 76%, less than 50% and 87%, respectively.

Take `O=C([C@H]1CC[C@H](Nc2nccc(-n3nnc4ccccc43)n2)CC1)N1CCOCC1`: the inhibition was less than 50% in assay [1]; 64% in assay [2]; 95% in assay [3]; 94% in assay [4]; 87% in [5]; less than 50% in assay [6]. Also, the inhibition in assay [7] is less than 50%; in assay [8], less than 50%; in assay [11] it was less than 50%; in assay [12], 71%; in assay [13], less than 50%; in [14] it was less than 50%. The inhibition at LIM domain kinase 1 was found to be 78%.

In the case of `CS(=O)(=O)CCCOc1cccc2c1ccn2-c1ccnc(N[C@H]2CC[C@H](C(=O)N3CCC(O)CC3)CC2)n1`, the inhibition (in assay [2]; at LIM domain kinase 1) was greater than 85% each time.

As for `N[C@H]1CC[C@H](Nc2nccc(-n3nnc4ccccc43)n2)CC1`, the inhibition in assay [1] is less than 50%; in assay [2], 95%; in assay [3], 100%; in assay [4], 100%; in assay [5] it was 100%; in assay [6], 90%. In addition, the inhibition in assay [7] was 86%; in assay [8] it was less than 50%; in assay [11] it was less than 50%; in assay [12] it was less than 50%; in assay [13], 90%; in [14] it was 73%. For the same compound, on LIM domain kinase 1, the inhibition is less than 50%.
